The source of these data is ChEMBL document CHEMBL4017499, “The Discovery of Novel Antimalarial Aminoxadiazoles as a Promising Nonendoperoxide Scaffold” (J Med Chem, 2017).

Data set [1] relates to Plasmodium falciparum. Briefly: Ratio of IC50 for chloroquine/pyrimethamine-resistant Plasmodium falciparum V1/S infected in red blood cells to IC50 for wild type Plasmodium falciparum 3D7A infected in red blood cells. Type of data set: functional.
For data set [2], the system named is Plasmodium falciparum. Briefly: Antiplasmodial activity against Plasmodium falciparum 3D7A infected in red blood cells preincubated for 24 hrs followed by [3H]-hypoxanthine addition measured after 24 hrs by scintillation counting. Type of data set: functional, cell-based. In a few lines: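 Whole-cell growth assay on sensitive P. falciparum strain 3D7A by [3H]hypoxanthine incorporation; two or three independent biological replicates per value.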

The nature of data set [3]: Ratio of IC50 for chloroquine/pyrimethamine-resistant Plasmodium falciparum Dd2 infected in red blood cells to IC50 for wild type Plasmodium falciparum 3D7A infected in red blood cells. The data set is classed as functional.
The test system of data set [4] is Plasmodium falciparum. Put plainly: Ratio of IC50 for chloroquine/pyrimethamine/atovaquone-resistant Plasmodium falciparum Tm90C2B infected in red blood cells to IC50 for wild type Plasmodium falciparum 3D7A infected in red blood cells. The data set is classed as functional.
The test system of data set [5] is Plasmodium falciparum. Put plainly: Antimalarial activity against Plasmodium falciparum 3D7 0087/N9 infected in po dosed SCID mouse assessed as reduction in parasitemia administered 3 days post infection dosed once a day for four consecutive days measured after 7 days. Type of data set: functional. The following applies: 3D7 0087/N9, po. An outline of the steps:
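SCID mice engrafted with human parasite P. falciparum Pf 3D70087/N9; oral dosing started 3 days after infection, once daily for four consecutive days; parasitemia compared with untreated controls.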

A short description of data set [6]: Solubility of the compound in fasted state stimulated intestinal fluid at pH 6.5 by HPLC analysis. Type of data set: physicochemical. To be noted: fasted state simulated intestinal fluid. In a few lines: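 Solubility measured in fasted state simulated intestinal fluid, pH 6.5.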
Data set [7] can be described thus: Lipophilicity, log D of compound at pH 7.4 by chromatographic method. The data set is classed as physicochemical. To be noted: buffer.
A short description of data set [8]: Ratio of IC50 for chloroquine-resistant Plasmodium falciparum 2B12 infected in red blood cells to IC50 for wild type Plasmodium falciparum […] infected in red blood cells. The data set is classed as functional.
Data set [9] is described as follows: Chemical stability of compound in SGF media at pH 1.6 after 24 hrs. The data set is classed as physicochemical. The following applies: simulated gi fluid, pH 1.6, 24 h. In a few lines: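 Stability in simulated gastric fluid at pH 1.6, held at 37 °C for up to 24 h; checked for degradation products.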
Data set [10] in a line: AUC in Swiss CD1 mouse plasma at 500 mg/kg, po. Type of data set: ADME, organism-based. An outline of the steps: (§1)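 Female Swiss CD-1 mice given oral doses of 300 and 500 mg/kg; in-life observations, body weight evolution, relative organ weight, hematology and clinical chemistry recorded; plasma exposure measured at the highest dose; two independent experiments.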
Data set [11] concerns Mus musculus. Briefly: Toxicity in Swiss CD1 mouse assessed as effect on in life observation at 300 to 500 mg/kg, po measured up to 24 hrs post dose by Irwin test. The data set is classed as organism-based. The following applies: in vivo. An outline of the steps: as §1
The test system of data set [12] is Mus musculus. Briefly: Toxicity in Swiss CD1 mouse assessed as effect on body weight evolution at 300 to 500 mg/kg, po measured up to 24 hrs post dose by Irwin test. Type of data set: organism-based. To be noted: in vivo. In a few lines: as §1
The subject of data set [13] is Mus musculus. Put plainly: Toxicity in Swiss CD1 mouse assessed as effect on organ weight at 300 to 500 mg/kg, po measured up to 24 hrs post dose by Irwin test. Type of data set: organism-based. The following applies: in vivo. In a few lines:
as §1

Data set [14] in a line: Ratio of TC50 for human HepG2 to IC50 for antiplasmodial activity against Plasmodium falciparum 3D7A infected in red blood cells. In a few lines: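 Denominator is the asexual P. falciparum 3D7A IC50 from a [3H]hypoxanthine incorporation assay, using two or three independent biological replicates. Numerator is the 50% toxicity value in HepG2 cells, expressed as Tox50/Pf 3D7 IC50.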

In data set [15] the test system is Mus musculus. Put plainly: Toxicity in Swiss CD1 mouse assessed as passivity at 500 mg/kg, po measured up to 24 hrs post dose by Irwin test. Type of data set: organism-based. The following applies: in vivo.
For data set [16], the system named is Plasma. Briefly: Drug metabolism in Swiss CD1 mouse assessed as 2-([3,4'-Bipyridine]-2'-carbonyl)-N-(4-(pyrrolidin-1-ylmethyl)-phenyl)hydrazinecarboxamide in plasma at 300 to 500 mg/kg, po by HPLC analysis. The data set is classed as ADME, organism-based. The following applies: in vivo. In a few lines: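 Mice given high oral doses (250/300 and 500 mg/kg); plasma analysed by HPLC for parent compound and breakdown products, expressed as percentage levels.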

The IC50 is the concentration at which inhibition is half-maximal. Low readings indicate greater potency, high ones weaker potency. The term solubility denotes how much of the substance goes into solution per volume. The chromatographic logD is lipophilicity estimated from chromatographic retention. A lower chromatographic logD goes with lower lipophilicity. A word on the AUC: it is concentration integrated over time. Low readings indicate low exposure, high ones high exposure. In the case of `c1cncc(-c2ccnc(-c3nnc(Nc4ccc(CN5CCCC5)cc4)o3)c2)c1`, the “Ratio IC50” value in data set [1], in data set [3], in data set [4] and in data set [8] was 1 each time. Also, in [2], inhibition was half-maximal at 20 nM (IC50). In addition, the ED90 in data set [5] is 12.4 mg/kg. Moreover, the solubility in data set [6] was above 1000 µg/mL. Moreover, the chromatographic logD in [7] is 1.3. Further, in data set [9], the Stability entry was “Stable”. The AUC in data set [10] came to 68900 ng·h/mL. For the same molecule, the Activity result in data set [11] is recorded as “Non-Toxic”; in [12], “Non-Toxic”; in data set [13], “Non-Toxic”; in data set [15] it was “Toxic”. Further, the Ratio in [14] was above 1000. Besides, in [16], the Drug metabolism entry is listed as “Metabolite_Detected”.
